Results taken from ChEMBL document CHEMBL2406936, “Highly oxygenated meroterpenoids from fruiting bodies of the mushroom Tricholoma terreum” (J Nat Prod, 2013).

Experiments:
Assay type in all cases: functional, cell-based
[1] = tested on: SW480; assay: Cytotoxicity against human SW480 cells after 48 hrs by MTT assay
In short: (§1)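 Cells grown in RPMI1640 or DMEM with 10% FBS at 37 °C under 5% CO2. Adherent lines (A-549, MCF-7, SMMC-7721, SW480) were allowed 12 h to attach before dosing. Suspension HL-60 cells were seeded just before dosing at an initial 1 × 10^5 cells/mL. Compounds in DMSO at 0.0625, 0.32, 1.6, 8 and 40 μmol, in triplicate, for 48 h. MTT read-out. Cisplatin and vinorelbine were the positive controls.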

[2] = tested on: SMMC-7721; assay: Cytotoxicity against human SMMC7721 cells after 48 hrs by MTT assay; in short: as §1
[3] = tested on: A549; assay: Cytotoxicity against human A549 cells after 48 hrs by MTT assay; in short: as §1
[4] = tested on: MCF7; assay: Cytotoxicity against human MCF7 cells after 48 hrs by MTT assay; in short: as §1
[5] = tested on: HL-60; assay: Cytotoxicity against human HL60 cells after 48 hrs by MTT assay; in short: as §1

For `COc1cc(O)c2c(c1O)C[C@]1(C)O[C@@H]1CC[C@@]1(C)O[C@@H]1C2=O`, the IC50 [1] was 14.2 µmol, the IC50 [2] was 11.3 µmol and the IC50 [3] was 4.2 µmol. The IC50 [4] was 16.1 µmol and the IC50 [5] was 4 µmol.

For `COc1cc(O)c2c(c1O)C/C(C)=C\CC[C@@]1(C)O[C@@H]1C2=O`, the IC50 [1] was greater than 40 µmol, the IC50 [2] was 24.7 µmol and the IC50 [3] was 16.4 µmol. The IC50 [4] was 24.6 µmol and the IC50 [5] was 5.6 µmol.

`COc1cc(O)c2c(c1O)C/C(C)=C\[C@@H](O)C[C@@]1(C)O[C@@H]1C2=O` was tested, and the IC50 [1] was 21.1 µmol, the IC50 [2] was 14.9 µmol and the IC50 [3] was 6.5 µmol. The IC50 [4] was 21 µmol and the IC50 [5] was 17.8 µmol.
